{"data": "Results pooled from the literature", "target": "Serine/threonine-protein kinase BRSK1 (BRSK1, Homo sapiens, UniProt Q8TDC3)", "Sequence (Q8TDC3 1-778, as in one of the studies)": "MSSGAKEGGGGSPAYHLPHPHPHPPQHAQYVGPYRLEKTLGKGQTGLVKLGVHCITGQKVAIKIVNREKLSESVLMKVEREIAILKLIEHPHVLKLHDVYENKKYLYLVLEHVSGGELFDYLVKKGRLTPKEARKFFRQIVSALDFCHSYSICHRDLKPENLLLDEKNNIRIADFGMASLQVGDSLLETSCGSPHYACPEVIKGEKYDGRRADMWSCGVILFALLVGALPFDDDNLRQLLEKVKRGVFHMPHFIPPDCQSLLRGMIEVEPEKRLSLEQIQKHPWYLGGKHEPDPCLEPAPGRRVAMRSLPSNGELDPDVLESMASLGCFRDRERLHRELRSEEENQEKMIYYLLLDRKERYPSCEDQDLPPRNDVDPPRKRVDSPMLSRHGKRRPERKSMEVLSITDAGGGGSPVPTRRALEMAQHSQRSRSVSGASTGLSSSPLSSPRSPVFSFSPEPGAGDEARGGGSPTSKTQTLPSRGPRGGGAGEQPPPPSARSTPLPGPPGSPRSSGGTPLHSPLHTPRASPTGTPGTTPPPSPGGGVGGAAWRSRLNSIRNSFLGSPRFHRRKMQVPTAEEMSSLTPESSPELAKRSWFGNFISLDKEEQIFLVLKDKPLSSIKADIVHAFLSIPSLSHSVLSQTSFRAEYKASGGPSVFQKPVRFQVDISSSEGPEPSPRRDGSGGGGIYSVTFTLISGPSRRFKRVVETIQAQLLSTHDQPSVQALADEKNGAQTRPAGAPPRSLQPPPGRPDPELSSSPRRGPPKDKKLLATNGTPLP", "note": "Lines come from different studies, so protocols differ."}
{"assay": "cell-free assay, competition with immobilised ligand", "setting": "1 µM", "measurement": "remaining binding", "result": "100%", "Compound": "CC(C)(O)c1cncc(-c2nc3ccc(F)cc3n2C2CC2)c1"}
{"assay": "cell-free assay", "setting": "0.5 µM", "measurement": "remaining signal", "result": "94.3%", "Compound": "O=C1NC(=O)c2cc(Nc3ccc(F)cc3)c(Nc3ccc(F)cc3)cc21"}
{"assay": "enzyme activity, inhibitor", "setting": "10 µM", "measurement": "remaining activity", "result": "131%", "Compound": "CCN(CC)c1ccc(C2=NNC(=O)CC2C)cc1[N+](=O)[O-] (stereo not drawn)"}
{"assay": "enzyme activity, inhibitor, radiometric", "setting": "5 µM", "measurement": "activity vs control", "result": "82%", "Compound": "FC(F)(F)Oc1cccc(-c2cnc3ccc(-c4ccncc4)nn23)c1"}
{"assay": "enzyme activity, inhibitor", "setting": "1 µM", "measurement": "inhibition", "result": "1%", "Compound": "COc1cc2ncnc(Nc3ccc(Oc4ccccc4)cc3C)c2cc1OC"}
{"assay": "enzyme activity, inhibitor", "setting": "10 µM", "measurement": "remaining activity", "result": "161%", "Compound": "FC(F)c1nc2ccccc2n1-c1nc(N2CCOCC2)nc(N2CCOCC2)n1"}
{"assay": "cell-free assay, competition with immobilised ligand", "setting": "1 µM", "measurement": "remaining binding", "result": "100%", "Compound": "CCC(=N\\O)/C(C)=C/c1ccc(F)cc1"}
{"assay": "cell-free assay", "setting": "0.5 µM", "measurement": "remaining signal", "result": "49.2%", "Compound": "Nc1nc(Nc2ccc(S(N)(=O)=O)cc2)nn1C(=O)c1c(F)cccc1F"}
{"assay": "enzyme activity, inhibitor", "setting": "1 µM", "measurement": "activity vs control", "result": "92%", "Compound": "COc1cc(/C=C/C(=O)CC(=O)/C=C/c2ccc(O)c(OC)c2)ccc1O"}
{"assay": "enzyme activity, inhibitor", "setting": "23.5 nM", "measurement": "remaining activity", "result": "83%", "Compound": "Cc1ccc(C(=O)Nc2ccc(CN3CCN(C)CC3)c(C(F)(F)F)c2)cc1C#Cc1cnc2cccnn12"}
{"assay": "enzyme activity, inhibitor", "setting": "1 µM", "measurement": "remaining activity", "result": "100%", "Compound": "COc1cc(Cl)c(C(=O)N[C@@H](CN[C@H]2CC[C@@H](N)CC2)Cc2ccc(C#N)cc2)cc1-c1ccc(CN[C@H](C)c2ccc(C)cc2)o1"}
{"assay": "cell-free assay, competition with immobilised ligand", "setting": "1 µM", "measurement": "remaining binding", "result": "88.9%", "Compound": "CCCCN(CCCC)C(=O)CN1C[C@@H](c2cc(OC)c3c(c2)OCO3)[C@H](C(=O)O)[C@H]1CC(C)(C)CCC"}
{"assay": "cell-free assay", "setting": "0.5 µM", "measurement": "remaining signal", "result": "92.5%", "Compound": "COc1cc2ncnc(Nc3ccc(F)c(Cl)c3)c2cc1OCCCN1CCOCC1"}
{"assay": "enzyme activity, inhibitor", "setting": "5 µM", "measurement": "remaining activity", "result": "99.4%", "Compound": "O=C(Nc1cnn(-c2csc(C(=O)NC3COC3)c2)c1)Nc1c(F)cccc1Cl"}
{"assay": "cell-free assay, competition with immobilised ligand", "setting": "1 µM", "measurement": "remaining binding", "result": "93%", "Compound": "CN(C)C(=O)Cn1cc(-c2nc(C3(c4ccc(-c5cnc(N)nc5)cc4)CC3)no2)cn1"}
{"assay": "enzyme activity, inhibitor", "setting": "1 µM", "measurement": "inhibition", "result": "< 10%", "Compound": "CCCS(=O)(=O)Nc1ccc(F)c(C(=O)c2c[nH]c3ncc(-c4ccc(Cl)cc4)cc23)c1F"}
{"assay": "enzyme activity, inhibitor", "setting": "0.3 µM", "measurement": "inhibition", "result": "18%", "Compound": "Cc1ccc(Nc2nccc(N(C)c3ccc4c(C)n(C)nc4c3)n2)cc1S(N)(=O)=O"}
{"assay": "cell-free assay, competition with immobilised ligand", "setting": "1 µM", "measurement": "remaining binding", "result": "100%", "Compound": "Cc1nc(Cc2cccc(C(F)(F)F)c2)sc1-c1ccc(C(N)=O)nc1"}
{"assay": "enzyme activity, inhibitor, radiometric", "setting": "1 µM", "measurement": "remaining activity", "result": "77%", "Compound": "Cc1cnc(NC2CCOCC2)nc1-n1cnc(C(=O)NC(CN)c2cc(F)cc(Cl)c2)c1 (stereo not drawn)"}
{"assay": "enzyme activity, inhibitor, radiometric", "setting": "1 µM", "measurement": "remaining activity", "result": "105%", "Compound": "CC(C)(C)c1nc(-c2cccc(NS(=O)(=O)c3c(F)cccc3F)c2F)c(-c2ccnc(N)n2)s1"}
{"assay": "enzyme activity, inhibitor", "setting": "10 µM", "measurement": "remaining activity", "result": "85%", "Compound": "Cn1c(=O)n(-c2ccc(C(C)(C)C#N)cc2)c2c3cc(-c4cnc5ccccc5c4)ccc3ncc21"}
{"assay": "cell-free assay, competition with immobilised ligand", "setting": "0.1 µM", "measurement": "remaining binding", "result": "84%", "Compound": "Cc1cc(C)c(-n2ccn3nc(-c4cccnc4)cc23)cc1NC(=O)c1cc(C#N)cc(S(F)(F)(F)(F)F)c1"}
{"assay": "enzyme activity, inhibitor", "setting": "10 µM", "measurement": "inhibition", "result": "20%", "Compound": "CNC(=O)c1cc(Oc2ccc(NC(=O)Nc3ccc(Cl)c(C(F)(F)F)c3)cc2)ccn1"}
{"assay": "cell-free assay, competition with immobilised ligand", "setting": "1 µM", "measurement": "remaining binding", "result": "100%", "Compound": "O=C(N1CCS(=O)(=O)CC1)N1C[C@H](c2ccc(OC(F)(F)F)cc2)C[C@H](c2nc(C3CC3)no2)C1"}
{"assay": "enzyme activity, inhibitor", "setting": "10 µM", "measurement": "remaining activity", "result": "40%", "Compound": "CCCOc1ccc(OC)c(F)c1C(=O)c1ccc(C(=O)N[C@@H]2CNC[C@H]2NC(=O)c2ccc3[nH]ncc3c2)cc1"}
{"assay": "cell-free assay, competition with immobilised ligand", "setting": "1 µM", "measurement": "remaining binding", "result": "55%", "Compound": "CCc1ccccc1C(=O)Nc1n[nH]c2c(C)c(F)c(C3C(C#N)=C(C)N(C)C(C)=C3C#N)cc12"}
{"assay": "enzyme activity, inhibitor", "setting": "10 µM", "measurement": "inhibition", "result": "82%", "Compound": "CCN(CC)CCNC(=O)c1c(C)[nH]c(/C=C2\\C(=O)Nc3ccc(F)cc32)c1C"}
